# High-throughput results from PubChem.
# In the library only some 4% were active in any assay of this set; here they are far more common.
# OX1R antag-1 – antagonists of human orexin 1 receptor; O43613; CHO/OX1R cells, Fluo-8 calcium fluorescence, orexin A; inhibition, % at 5 µM; hit rate 0.43% among 330,000; AID 434989;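 active means inhibition above its plate's threshold, mean inhibition of all tested compounds on the plate plus 3 SD, cut at about 37% in these data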
# TAAR1 ag – human TAAR1 agonism. CHO RD-HGA16 TAAR1, Fluo-8 calcium fluorescence; vehicle wells 0%, saturating PEA agonist 100%. hit rate 0.99% among 360,000. activation, % at 3 µM;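 active means activation above the mean activation of all test compounds in the run plus 3 SD, cut at about 38% in these data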
#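 Repeats: no replicates (n 1) | Material: CHO-derived RD-HGA16 cells with stable Gα16 and human TAAR1 | Technique: Kinetic Fluo-8 calcium fluorescence | Schedule: 17-24 h seeding, 75 min 37 °C dye, 30 min RT | Evaluation: % activation from peak over basal fluorescence ratio, DMSO-to-PEA scaled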
# CHO parental Ca – counter-screen for OX1R antagonists: effect in parental CHO cells; parental CHO-K1, ATP-induced calcium, Fluo-8 fluorescence; inhibition, % at 5.6 µM; hit rate 0.63% among 330,000; AID 463079;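 active means inhibition above that plate's mean sample inhibition plus 3 SD, cut at about 26% in these data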
#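 Test system: parental CHO cells; detection: calcium-sensitive Fluo-8 fluorescence; evaluation: percent inhibition of calcium signal; also added: ATP as calcium-mobilizing challenge; repeats: one well per compound; control set: ATP-challenged DMSO wells low, unchallenged DMSO wells high; compound: single nominal dose of 5.6 µM per compound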
# NTR1 ag – activates human neurotensin receptor 1 | hit rate 0.17% among 330,000 | NTR1-U2OS beta-arrestin-GFP spot imaging, agonist mode | activation, % at 20 µM | AID 493036 | P30989;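 active means activation at or above 40% of the spot to cytoplasm intensity ratio, with at least 20 cells analyzed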
# Target sequence (P30989 whole entry, looked up): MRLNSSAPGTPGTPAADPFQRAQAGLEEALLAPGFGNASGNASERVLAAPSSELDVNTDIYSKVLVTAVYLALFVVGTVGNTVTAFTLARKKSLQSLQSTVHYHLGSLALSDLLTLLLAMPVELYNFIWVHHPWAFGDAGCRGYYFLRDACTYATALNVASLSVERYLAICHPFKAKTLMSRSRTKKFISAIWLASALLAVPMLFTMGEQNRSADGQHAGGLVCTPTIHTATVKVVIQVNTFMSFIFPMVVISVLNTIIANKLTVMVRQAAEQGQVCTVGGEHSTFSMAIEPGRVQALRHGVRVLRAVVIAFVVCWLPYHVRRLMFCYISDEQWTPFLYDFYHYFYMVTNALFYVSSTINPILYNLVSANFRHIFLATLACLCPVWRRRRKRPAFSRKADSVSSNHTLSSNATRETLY
# TAAR1 antag – antagonists of human TAAR1; hit rate 1.5% among 360,000; AID 624466; CHO RD-HGA16 TAAR1, Fluo-8 calcium fluorescence, antagonist; inhibition, % at 3 µM; Q96RJ0;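 active means inhibition above a per-plate cutoff, the mean inhibition of test compounds on that plate plus 3 SD, cut at about 49% in these data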
#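 Test system: RD-HGA16 CHO cells with stable hTAAR1 and Gα16 / Probe or stimulus: EC80 β-phenethylamine stimulus / Times: seeding 17-24 h prior, 75-min 37 °C, 30-min RT dye loading / Detection: Fluo-8 calcium-sensitive fluorescence / Read-out basis: % inhibition scaled between DMSO and EC80 PEA controls / Repeats: singlicate, one well per test compound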
# OX1R antag-2 – antagonists of human orexin 1 receptor (OX1R); OX1R-expressing cells, FRET antagonist read-out; inhibition, % at 6.6 µM; hit rate 1.8% among 330,000; AID 485270; in the data active means inhibition mostly above about 38%, no sharp cut-off; inactive means mostly below about 40%
# NTR1 ag conf – confirmation of agonists of human NTR1; shares compounds with NTR1 ag; NTR1-U2OS beta-arrestin-GFP translocation imaging; activation, % at 20 µM; hit rate 38% among 480; AID 504550;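 active means mean activation at 20 µM of at least 40%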
# A number is an active result; . = inactive; / = no result shown.
SMILES,OX1R antag-1,TAAR1 ag,CHO parental Ca,NTR1 ag,TAAR1 antag,OX1R antag-2,NTR1 ag conf
N=c1oc2cc(O)ccc2cc1C(=O)Nc1ccc(Cl)cc1,.,.,.,.,.,.,/
CC(O)CN1CCN(C(=O)CN2C(=O)NC(c3ccccc3)(c3ccccc3)C2=O)CC1 (stereo unspecified),.,.,.,.,.,.,/
CC(C)C[C@H]1COc2c(Cl)cccc2S(=O)(=O)N1,/,.,/,/,.,/,/
CC1(C)CC(NC(=O)c2ccccc2NS(=O)(=O)c2ccc(Br)cc2)CC(C)(C)N1,/,.,/,/,.,/,/
O=C(CC1Nc2ccccc2NC1=O)Nc1cc(Cl)cc(Cl)c1 (stereo unspecified),.,.,.,73,.,.,54
CCOc1ccc(OCCC(=O)OCC(=O)N2CCN(c3ccc(OC)cc3)CC2)cc1,.,.,.,.,.,.,/
CN(c1cccnc1)c1ccc(NC(=O)Cc2c[nH]c3ccccc23)cc1-c1ccc(F)c(F)c1,/,.,/,/,.,/,/
Cc1cc(/C=N/Nc2ccc([N+](=O)[O-])cn2)c(C)n1-c1ccccc1,.,.,.,.,.,.,/
COc1ccc(Cn2c(SCc3ccc(C)cc3)nc3cc(OC)c(OC)cc3c2=N)cc1Cl,.,41,.,54,.,.,64
Cc1cccc(-c2nc(Nc3cccc(O)c3)c3ccccc3n2)c1,.,.,.,53,.,.,.
COc1ccc(Cn2c(SCc3cc(C)ccc3C)nc3cc(OC)c(OC)cc3c2=N)cc1,.,.,.,48,.,.,.
CC(C)Nc1ccc(Nc2ccnc3cc4ccccc4cc23)cc1,.,.,.,51,.,.,85
CC(C)(C)c1cc(C(=O)NNc2cccc(Cl)c2)n(Cc2ccccc2)n1,.,.,.,.,.,.,/
O=C1NCC(c2ccccc2)C1C(=O)N/N=C/c1ccc(Cl)s1 (stereo unspecified),.,.,.,.,.,.,/
CCOC(=O)c1c(CSc2ccc(C)cc2)oc2ccc(O)cc12,.,.,.,45,.,.,.
CCOC(=O)N1CCN(S(=O)(=O)c2cc(OCC(=O)NC3CCCCC3)c(C)cc2Cl)CC1,.,.,.,.,.,.,/
Cc1ccc(-c2nn(-c3ccccc3)cc2CO)cc1,.,.,.,.,.,.,/
O=C(COC(=O)c1ccc(Cl)nc1)Nc1ccc(Cl)cc1,/,.,/,.,.,/,/
COCCCn1c(SCc2cccc(C(F)(F)F)c2)nc2cc(OC)c(OC)cc2c1=N,.,.,.,60,.,.,.
COc1cc2c(cc1OC)C(c1ccccc1[N+](=O)[O-])N(C(C)=O)CC2 (stereo unspecified),.,.,.,.,.,.,/
COc1ccc([C@H]2Oc3cc(O)cc(O)c3C(=O)C2[C@@H]2C(=O)c3c(O)cc(O)cc3O[C@@H]2c2ccc(OC)cc2)cc1 (stereo partly specified),.,.,.,50,.,.,.
COc1ccc(C)cc1NC(=O)C1CCCN(S(=O)(=O)c2cccnc2)C1 (stereo unspecified),.,.,.,.,.,.,/
CCc1ccc2c(c1)C1(C(=O)N2)N2CCCC2C(C(=O)c2ccc3ccccc3c2)C12C(=O)Nc1ccccc12 (stereo unspecified),.,.,.,55,.,.,87
Cc1ccc(S(=O)(=O)N(C)S(=O)(=O)c2ccc(C#N)cc2)cc1,.,/,.,.,/,.,/
OCC1SC(O)C(O)C(O)C1O (stereo unspecified),/,.,/,/,.,/,/
SMILES,OX1R antag-1,TAAR1 ag,CHO parental Ca,NTR1 ag,TAAR1 antag,OX1R antag-2,NTR1 ag conf
O=C1c2[nH]nc(-c3ccccc3O)c2C(c2cccc(Cl)c2)N1Cc1ccco1 (stereo unspecified),.,.,.,46,.,.,.
Cc1cccc(OCC(=O)NCC(=O)N/N=C/c2ccc(O)cc2O)c1,.,.,.,40,.,.,.
c1ccc(N2CCCCC2)c(Nc2nc3ccccc3n3cnnc23)c1,.,.,.,40,.,.,.
CN(NS(=O)(=O)c1ccccc1)c1nc2ccccc2nc1C(F)(F)F,.,.,.,.,.,.,/
COc1ccc(-c2nn(-c3ccccc3)cc2C(=O)N(C)CC(=O)Nc2cccc(F)c2)cc1,.,.,.,.,.,.,/
O=C(/C=C\c1ccccc1)NCC(=O)N/N=C/c1ccc(O)cc1O,.,/,.,66,/,.,55
O=C(N[C@@H](Cc1ccccc1)C(=O)OCc1ccccc1)c1nc[nH]c1C(=O)N1CCc2ccccc2C1,.,.,.,48,59,.,.
Cc1cc2c(cc1C)CSC(c1ccccc1O)SC2,.,.,59,51,66,.,.
COc1cc(C(CCN2CCCC2)c2c(OC)cc(OC)c3c(-c4ccccc4)cc(=O)oc23)cc(OC)c1OC (stereo unspecified),.,.,.,41,.,.,.
COc1cccc(-c2ccccc2C2=CC(=O)CC(C)(C)C2=O)c1,/,.,/,/,.,/,/
Oc1ccccc1-n1c(-c2ccccc2)ccc1-c1ccccc1,.,.,.,51,.,.,.
CCN(CC(=O)Nc1ccc(OC)cc1)CC(=O)N1CC(=O)Nc2ccccc21,.,.,.,.,.,.,/
CC#C[C@@H](CC)c1ccc2ccn(C)c2c1,.,.,.,.,.,.,/
COc1ccc(C(=O)/C=C2/C(=O)Nc3ccccc32)c(OC)c1,.,.,.,52,.,.,49
COc1ccc2c3c(cccc13)C(=O)N(O)C2=O,.,.,.,/,.,.,/
CC(=O)c1ccc(NC(=O)C2CCCN2S(=O)(=O)c2ccc(C)cc2)cc1 (stereo unspecified),.,.,.,.,.,.,/
COc1ccc(N2CCN(C(=O)NCc3ccc(C)cc3)CC2)cc1,.,.,.,.,.,.,/
COc1ccccc1-c1cn[nH]c1-c1ccc(OCc2ccccc2)cc1O,.,.,.,57,.,.,.
Cc1cccc(NC(=O)CNC(=O)Cc2ccc3c(c2)OCCO3)c1C,.,.,.,.,.,.,/
CC(=O)c1c(O)cc(O)cc1CC(=O)O,.,.,.,.,.,.,/
C[C@H](NC(=O)c1nc[nH]c1C(=O)N[C@@H](Cc1ccccc1)C(=O)OC(C)(C)C)C(=O)OCc1ccccc1,.,.,.,41,.,.,.
